Measured values reported in ChEMBL document CHEMBL1833900, “Potent inhibition of Norwalk virus by cyclic sulfamide derivatives” (Bioorg Med Chem, 2011).

Key:
[1] = Cytotoxicity against human HG23 cells after 48 hrs; assay type: cell-based; conditions: read-out: TD50
Summary of the method: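 Replicon-harboring HG23 cells exposed to graded compound levels from 0 (mock-DMSO) to 320 µM for 48 h. Viability read with a commercial cell cytotoxicity assay kit, and the median toxic dose (TD50) was calculated from it.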

[2] = tested on: Norwalk virus; experiment: Antiviral activity against Norwalk virus infected in human HG23 cells assessed as inhibition of viral replication after 24 hrs by qRT-PCR; assay type: functional; conditions: HG23, 24 h, read-out: ED50 (the source's name)
Summary of the method: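 HG23 cells (Norwalk virus replicon-bearing), one day old at 80–90% confluence, exposed to graded compound levels from 0 (mock-DMSO) to 10 µM. NV genome quantified by qRT-PCR; ED50 for genome levels taken at 24 h post-treatment. Values averaged over at least two independent experiments, mean ± standard deviation.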

Row | SMILES | CC50 at 48 h [1] [µM] | EC50 [2] [µM]
1 | COC(=O)CCCCN1CCN(Cc2cccc(Oc3ccccc3)c2)S1(=O)=O | 46 | 9.7
2 | O=C(O)CCCCCCN1CCN(Cc2cccc(Oc3ccccc3)c2)S1(=O)=O |  | > 10
3 | O=S1(=O)NCCN1Cc1cn(Cc2ccccc2)nn1 |  | > 10
4 | O=S1(=O)NCCN1Cc1ccc(OC(F)(F)F)cc1 |  | > 10
5 | CCCCc1ccc(CN2CCNS2(=O)=O)cc1 |  | > 10
6 | CCCc1ccc(CN2CCNS2(=O)=O)cc1 |  | > 10
7 | O=C(O)c1ccc(CN2CCN(Cc3cccc(Oc4ccccc4)c3)S2(=O)=O)cc1 |  | > 10
8 | O=S1(=O)NCCN1Cc1ccc(OCc2ccccc2)cc1 | 159 | 9.8
9 | O=S1(=O)NCCN1Cc1cccc(O)c1 |  | > 10
10 | COc1ccc(CN2CCNS2(=O)=O)cc1 |  | > 10
11 | O=S1(=O)NCCN1Cc1cccc(OC(F)(F)F)c1 |  | > 10
12 | COC(=O)CCCN1CCN(Cc2cccc(Oc3ccccc3)c2)S1(=O)=O |  | > 10
13 | O=S1(=O)N(Cc2ccc(F)cc2)CCN1Cc1cccc(Oc2ccccc2)c1 |  | > 10
14 | O=S1(=O)NCCN1Cc1ccc(Oc2ccccc2)cc1 | 57 | 5.8
15 | CN1CCN(Cc2cccc(Oc3ccccc3)c2)S1(=O)=O |  | > 10
16 | NC(=O)CN1CCN(Cc2cccc(Oc3ccccc3)c2)S1(=O)=O |  | > 10
17 | O=S1(=O)NCCN1Cc1cccc(Cl)c1 |  | > 10
18 | O=S1(=O)N(Cc2ccccc2)CCN1Cc1cccc(Oc2ccccc2)c1 |  | > 10
19 | O=S1(=O)N(CCN2CCOCC2)CCN1Cc1cccc(Oc2ccccc2)c1 | 49 | 
20 | CSc1ccc(CN2CCNS2(=O)=O)cc1 |  | > 10
21 | CC(C)Cc1ccc(CN2CCNS2(=O)=O)cc1 |  | 9.7
22 | CCCOc1ccc(CN2CCNS2(=O)=O)cc1 | 96 | 5.2
23 | CC(C)Oc1ccc(CN2CCNS2(=O)=O)cc1 |  | > 10

Row | SMILES | CC50 at 48 h [1] [µM] | EC50 [2] [µM]
24 | COC(=O)c1ccc(CN2CCN(Cc3cccc(Oc4ccccc4)c3)S2(=O)=O)cc1 |  | > 10
25 | COC(=O)CN1CCN(Cc2cccc(Oc3ccccc3)c2)S1(=O)=O |  | > 10
26 | O=S1(=O)N(CCN2CCCCC2)CCN1Cc1cccc(Oc2ccccc2)c1 | 9.8 | 4.3
27 | O=S1(=O)NCCN1CC1CCCN(Cc2ccccc2)C1 (configuration not stated) |  | > 10
28 | O=S1(=O)N(Cc2cccnc2)CCN1Cc1cccc(Oc2ccccc2)c1 | 53 | 8.1
29 | COC(=O)CCCCCCN1CCN(Cc2cccc(Oc3ccccc3)c2)S1(=O)=O |  | > 10
30 | O=S1(=O)NCCN1Cc1cccc(Oc2ccccc2)c1 | 50 | 4.1
31 | CCCCOc1ccc(CN2CCNS2(=O)=O)cc1 |  | 9.5
32 | COc1ccc(Cn2cc(CN3CCN(C(=O)OC(C)(C)C)S3(=O)=O)nn2)cc1 |  | 9.8
33 | CCOc1ccc(CN2CCNS2(=O)=O)cc1 |  | > 10
34 | N#CCN1CCN(Cc2cccc(Oc3ccccc3)c2)S1(=O)=O |  | > 10
35 | O=C(O)CCCN1CCN(Cc2cccc(Oc3ccccc3)c2)S1(=O)=O |  | > 10
36 | COC(=O)CCN1CCN(Cc2cccc(Oc3ccccc3)c2)S1(=O)=O |  | > 10
37 | CC(C)(C)OC(=O)N1CCN(Cc2cn(Cc3ccccc3)nn2)S1(=O)=O |  | > 10
38 | O=S1(=O)NCCN1Cc1ccc(Cl)cc1 |  | > 10
39 | O=C(O)CN1CCN(Cc2cccc(Oc3ccccc3)c2)S1(=O)=O | 48 | 7.8
40 | O=S1(=O)NCCN1Cc1cccc(Oc2ccc(F)cc2)c1 | 98 | > 10
41 | O=S1(=O)NCCN1Cc1cccc(OCc2ccccc2)c1 | 18 | 5.2
42 | COc1ccc(Cn2cc(CN3CCNS3(=O)=O)nn2)cc1 |  | > 10
43 | CCN1CCN(Cc2cccc(Oc3ccccc3)c2)S1(=O)=O |  | > 10
44 | O=C(O)CCCCN1CCN(Cc2cccc(Oc3ccccc3)c2)S1(=O)=O | 100 | 6.1
45 | O=C(O)CCN1CCN(Cc2cccc(Oc3ccccc3)c2)S1(=O)=O |  | > 10
46 | COc1cccc(CN2CCNS2(=O)=O)c1 |  | > 10
